TRPC4 block: TRPC4 (mouse) channel inhibition | Q9QUQ5 | HEK293 TRPC4beta/mu-opioid, DAMGO-evoked Fluo4 calcium flux; stronger effect = lower value | B-score at 10 µM | actives 0.39% (n = 300,000) | AID 2247;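 active = B-score over 3 SD under the library average, no early fluorescence shift, positive overall ratio signal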
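Assay system: TRPC4beta/mu-opioid receptor HEK293 cell line; compound dosing: single concentration per test compound; detection: Fluo4 Ca2+ flux fluorescence; evaluation: per-well B score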
TRPC4 act: TRPC4 (mouse) channel activation. actives 0.49% (n = 310,000). AID 2237. Q9QUQ5. HEK293 TRPC4beta/mu-opioid, Fluo4 calcium fluorescence; stronger effect = higher value. B-score at 10 µM;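 active = B-score above 5 SD of library B-scores, and initial fluorescence ratio not above library mean plus 5 SD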;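 note: positive B-score marks a calcium rise read as TRPC4 activation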
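Assay system – TRPC4beta and mu-opioid receptor HEK293 stable cells · Measured by – Fluo4 fluorescence, kinetic · Schedule – dye loading 45 min room temperature, 110 s kinetic read · Read-out – B-scored integrated calcium fluorescence ratio · Controls – buffer and maximal DAMGO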
TRPC6 activator: mouse TRPC6 channel activation; Q61143; B-score at 10 µM; AID 2550; actives 0.13% (n = 310,000); HEK293-TRPC6 membrane potential dye fluorescence; stronger effect = higher value;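 active = B-score of the integrated fluorescence ratio above library mean plus 3 SD, and starting fluorescence ratio within library mean plus 5 SD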;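 note: higher score means more depolarization so channel activation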
Target sequence (Q61143 whole entry, looked up): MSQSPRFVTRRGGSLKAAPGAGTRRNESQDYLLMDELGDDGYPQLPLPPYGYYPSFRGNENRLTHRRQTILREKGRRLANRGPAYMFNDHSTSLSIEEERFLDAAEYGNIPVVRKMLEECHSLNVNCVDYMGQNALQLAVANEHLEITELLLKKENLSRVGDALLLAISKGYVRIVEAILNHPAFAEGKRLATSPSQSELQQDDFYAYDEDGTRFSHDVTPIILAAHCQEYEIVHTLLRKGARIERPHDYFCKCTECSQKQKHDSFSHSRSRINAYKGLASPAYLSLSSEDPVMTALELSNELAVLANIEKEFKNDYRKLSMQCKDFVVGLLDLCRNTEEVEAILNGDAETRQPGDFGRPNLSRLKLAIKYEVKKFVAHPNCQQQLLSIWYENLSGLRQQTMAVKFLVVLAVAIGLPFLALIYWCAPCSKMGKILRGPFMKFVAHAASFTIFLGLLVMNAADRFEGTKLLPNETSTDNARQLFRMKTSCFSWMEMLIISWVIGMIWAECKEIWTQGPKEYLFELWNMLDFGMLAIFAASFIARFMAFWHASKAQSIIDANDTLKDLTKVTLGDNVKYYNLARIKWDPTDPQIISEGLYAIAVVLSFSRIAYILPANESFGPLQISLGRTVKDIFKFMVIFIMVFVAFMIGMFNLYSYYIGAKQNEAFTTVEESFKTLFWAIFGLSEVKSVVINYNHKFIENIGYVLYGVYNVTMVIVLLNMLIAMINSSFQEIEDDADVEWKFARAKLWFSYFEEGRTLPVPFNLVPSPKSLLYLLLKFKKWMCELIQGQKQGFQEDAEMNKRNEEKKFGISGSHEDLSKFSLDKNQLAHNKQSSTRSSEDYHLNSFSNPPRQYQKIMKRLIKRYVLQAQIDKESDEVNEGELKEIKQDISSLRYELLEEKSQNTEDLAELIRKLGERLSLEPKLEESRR
TRPC4 potent: allosterically enhances the mouse TRPC4 cation channel; Q9QUQ5; HEK293 TRPC4beta/mu-opioid, DAMGO EC20, Fluo-4 Ca2+ flux; stronger effect = higher value; B-score at 10 µM; actives 0.42% (n = 310,000); AID 2227;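 active = B-score of calcium response area above 5 SD of library B-scores, with initial fluorescence ratio within 5 SD of library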;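 note: B-score of integrated fluorescence ratio over time as area under calcium response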
TRPC6 inhibitor: blocks the mouse TRPC6 cation channel | HEK293-TRPC6, membrane potential dye, ACh-evoked depolarization; stronger effect = lower value | B-score at 10 µM | actives 1.1% (n = 310,000);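 active = B-score under library mean minus 3 SD, initial fluorescence not abnormally high, positive integrated signal ratio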;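 note: B-score derived from integrated fluorescence ratio over the kinetic read; more negative B-score means stronger inhibition of depolarization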
TRPC4 sel inh 2: second check of whether TRPC6 inhibitors also affect mouse TRPC4 | shares compounds with TRPC6 inhibitor | HEK293 TRPC4/MOR, membrane potential dye fluorescence; channel activated by saturating DAMGO dose | inhibition, % at 10 µM | actives 42% (n = 920) | AID 2776;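 active = compounds whose fluorescence signal differed from control wells by over 3 SD, either direction, in both duplicate plates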
TRPC4 spec: selectivity of TRPC6 inhibitors: effect on mouse TRPC4. shares compounds with TRPC6 inhibitor. HEK293 TRPC4/mu-opioid, membrane potential fluorescence. activity change, negative = inhibition, % at 10 µM. actives 61% (n = 920);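 active = rise or fall in signal beyond 3 SD of buffer-only wells in both replicate plates, either sign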;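 note: integrated kinetic ratio of fluorescence range over baseline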
HEK293 MPD ctr 2-1: second counter-screen for TRPC6 inhibitors: parental HEK293 cells | shares compounds with TRPC6 inhibitor | parental HEK293 membrane potential dye fluorescence; maximal acetylcholine challenge after compound addition | signal change vs control, % at 10 µM | actives 31% (n = 920) | AID 2779;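 active = membrane potential signal moving either way by over 3 SD of the maximum-effect control, in both duplicate plates, meaning non-specific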
HEK293 MPD ctr-1: counter-screen for TRPC6 inhibitors: effect in parental HEK293 cells | shares compounds with TRPC6 inhibitor | parental HEK293 membrane potential dye fluorescence | membrane potential signal change, % at 10 µM | actives 60% (n = 920);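 active = membrane potential signal shifting up or down by more than 3 SD of buffer-only wells, on both duplicate plates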
HEK293 MPD ctr-2: checks TRPC6 modulator effects in parental HEK293 cells | shares compounds with TRPC6 inhibitor | membrane potential dye fluorescence | membrane potential signal change, % at 10 µM | actives 51% (n = 2,400) | AID 488924;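 active = membrane potential signal moves up or down beyond 5 SD from buffer-only wells, on both duplicate plates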
HEK293 MPD ctr 2-2: second counter-screen for TRPC6 modulators: effect in parental HEK293 cells. shares compounds with TRPC6 inhibitor. membrane potential dye fluorescence; after compound, maximal acetylcholine stimulation. inhibition, % at 10 µM. actives 14% (n = 2,400). AID 488926;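 active = membrane potential signal drops by more than 5 SD from the mean control signal, in both duplicate plates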;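 note: plate controls were acetylcholine ECmax control wells for no effect and buffer only wells for full effect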
TRPC4 ctr mod: selectivity of TRPC6 modulators against mouse TRPC4 | shares compounds with TRPC6 inhibitor | HEK293 TRPC4/mu-opioid, membrane potential fluorescence | percent change from control (negative = decrease, positive = increase), % at 10 µM | actives 69% (n = 2,400) | AID 488927;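 active = membrane potential signal moved up or down beyond 5 SD of buffer control wells, in both duplicate plates, actives on both sides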;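 note: plate controls were assay buffer wells for no effect and DAMGO maximal-effect wells for full effect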
TRPC4 ctr inh 2: second selectivity test of TRPC6 modulators against mouse TRPC4; shares compounds with TRPC6 inhibitor; HEK293 TRPC4/mu-opioid, membrane potential dye fluorescence; stimulated with maximal-effect DAMGO; inhibition, % at 10 µM; actives 55% (n = 2,400); AID 488928;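 active = drop in membrane potential signal beyond 5 SD of the control wells in both duplicate plates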;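 note: TRPC4 counter screen for TRPC6 hits run under conditions tuned for TRPC6 not TRPC4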
TRPC6 inh conf: confirmation of mouse TRPC6 inhibitors; inhibition, % at 10 µM; shares compounds with TRPC6 inhibitor; HEK293-TRPC6, membrane potential dye, ACh-evoked depolarization; actives 43% (n = 3,300);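 active = fluorescence ratio falls more than 5 SD below the full-stimulation control mean, in both duplicate runs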;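 note: integrated fluorescence ratio of peak minus minimum over baseline after agonist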
TRPC6 act confirm: confirmation of mouse TRPC6 activators; shares compounds with TRPC6 inhibitor; actives 11% (n = 2,800); HEK293-TRPC6 membrane potential dye fluorescence, FDSS; activation, % at 10 µM;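 active = ratio signal rise beyond 5 SD above unstimulated control wells' mean, seen in both duplicate runs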;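 note: plate controls were buffer EC0 wells for no effect and acetylcholine ECmax response for full effect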
* hit, by the source's call; i = inactive; / = no result given. This is a sample that favours compounds with a hit; in the whole collection about 2.3% have one here.

SMILES	TRPC4 block	TRPC4 act	TRPC6 activator	TRPC4 potent	TRPC6 inhibitor	HEK293 MPD ctr-2	HEK293 MPD ctr 2-2	TRPC4 ctr mod	TRPC4 ctr inh 2	TRPC6 inh conf	TRPC6 act confirm	others
O=C(c1cccc(S(=O)(=O)N2CCCC2)c1)N1CCN(c2ccccc2)CC1	/	i	i	i	i	/	/	/	/	/	/
Cc1ccc2[nH]c(C)c(/C=C/c3cc[n+](C)cc3)c2c1	i	i	i	i	i	/	/	/	/	/	/
O=C(NC(=S)NNC(=O)c1cccs1)c1ccco1	i	i	i	i	i	/	/	/	/	/	/
CN(C)C(C)(C)C#CC(O)(c1ccccc1)c1ccccc1	i	i	i	i	-8.36*	/	/	/	/	67.3%*	i	TRPC4 sel inh 2=i;TRPC4 spec=-0.1%*;HEK293 MPD ctr 2-1=11.0%*;HEK293 MPD ctr-1=4.5%*
CC1CCC(NC(=O)CCn2ccc3cc(S(=O)(=O)N4CCCC4)ccc32)CC1 (stereo unspecified)	i	i	i	i	i	/	/	/	/	/	/
COc1cc(NC(=O)c2sc(C)nc2C)c(OC)cc1NC(=O)c1ccccc1	i	i	i	i	i	/	/	/	/	/	/
CN1CCN(CC(O)COc2ccc(Cl)cc2)CC1 (stereo unspecified)	i	i	i	i	i	/	/	/	/	/	/
Cn1c(CNc2nc3ccccc3n2CCN2CCCCC2)nc2ccccc21	i	i	i	i	-6.55*	i	i	i	72.5%*	44.0%*	i
CCOc1ccc(Cl)cc1/C=N/O	-6*	i	12.6*	i	-8.71*	103.5%*	i	21.0%*	41.0%*	78.0%*	115.0%*
Cn1c2ccc(F)cc2c2nnc(SCCN3CCCCC3)nc21	i	i	i	i	-7.39*	/	/	/	/	i	i	TRPC4 sel inh 2=76.5%*;TRPC4 spec=-12.5%*;HEK293 MPD ctr 2-1=16.5%*;HEK293 MPD ctr-1=-203.5%*
CC1=NN(c2ccccc2)C(=O)/C1=C/c1cn(C)c2ccccc12	i	i	i	i	-5.39*	i	i	-11.5%*	40.5%*	i	i
Cc1[nH]c(C)c(S(=O)(=O)Nc2cccc(Cl)c2C)c1C(=O)N1CCCCC1	i	i	i	i	i	/	/	/	/	/	/
O=C(Nc1c(S(=O)(=O)c2ccc(Cl)cc2)csc1Br)c1ccccc1Cl	i	i	i	i	i	/	/	/	/	/	/
CCCCC(O)(CCN1CCOCC1)c1ccc(Cl)cc1 (stereo unspecified)	i	i	i	i	-8.91*	/	/	/	/	64.9%*	i	TRPC4 sel inh 2=i;TRPC4 spec=8.8%*;HEK293 MPD ctr 2-1=30.5%*;HEK293 MPD ctr-1=5.8%*
Oc1ccc(Nc2nc(N3CCCC3)c3ccccc3n2)cc1	-6*	i	i	i	-11.2*	/	/	/	/	70.9%*	i	TRPC4 sel inh 2=55.5%*;TRPC4 spec=-19.2%*;HEK293 MPD ctr 2-1=32.0%*;HEK293 MPD ctr-1=-262.5%*
Cc1cccc2nc(-c3cccnc3)c(NCCC(C)C)n12	i	i	i	i	-5.53*	i	i	-24.0%*	83.5%*	41.0%*	i
O=C(CN1CC[n+]2c(-c3ccccc3)csc21)c1ccc(Br)cc1	i	i	i	i	i	/	/	/	/	/	/
O=C(C[n+]1cc(-c2ccc(Cl)cc2)n2c1CCC2)N1c2ccccc2Sc2ccccc21	i	i	i	i	-6.24*	i	58.0%*	-10.5%*	i	73.0%*	i
Cc1ccc(CSCC(=O)N(C)CC(=O)Nc2c(Cl)cccc2Cl)cc1	i	i	i	i	i	/	/	/	/	/	/
C/C=C/C=C/C(=O)N1CC[C@]23c4ccccc4N[C@H]4N(C)c5cccc6c5[C@]42CCN([C@H]6C2OC2(C)C)[C@H]13 (stereo partly specified)	i	i	i	i	-6.47*	i	i	i	30.0%*	65.5%*	/
COc1ccc(N2C(=O)CSC23C(=O)Nc2ccccc23)cc1 (stereo unspecified)	i	i	i	i	i	/	/	/	/	/	/
CCOC(=O)c1ccc(NC(=S)N2CCN(CCO)CC2)cc1	i	i	i	i	i	/	/	/	/	/	/
C=C1[C@@H](OC(C)=O)CC[C@]2(C)[C@@H]1C[C@@H]1C[C@H](OC(C)=O)C(C)=C([C@@H](OC(C)=O)[C@@H]2OC(C)=O)C1(C)C	i	i	i	i	i	/	/	/	/	/	/
CN(CCC(=O)c1ccccc1)CCC(=O)c1ccccc1	i	i	i	i	-5.34*	i	i	10.0%*	i	i	/
COCCNc1nc2nonc2nc1N1CCC(N(C)C)C1 (stereo unspecified)	i	i	i	i	-5.42*	i	i	i	i	i	i
O=C1CCN(Cc2ccc(Br)cc2)CCN1[C@H](CO)Cc1ccccc1	/	i	i	i	i	/	/	/	/	/	/
O=C(O)CCC(=O)Nc1ccc(Oc2ncnc3cc(Cl)ccc23)nc1	i	i	i	i	i	/	/	/	/	/	/
O=C(NNC1=C(C(=O)C(F)(F)F)CCC1)c1ccccc1O	i	i	i	i	-5.19*	i	i	i	i	37.5%*	i
CN(C)CCCNc1nc(-c2ccc(Cl)cc2)nc2ccccc12	i	i	i	i	-7.68*	/	/	/	/	69.8%*	i	TRPC4 sel inh 2=53.0%*;TRPC4 spec=-31.0%*;HEK293 MPD ctr 2-1=34.5%*;HEK293 MPD ctr-1=-414.0%*

Compound activity as filed in PubChem BioAssay.
